Compounds with a hit are over-represented: about 2.3% of the library has one in this group of screens.
TAAR1 antag: human TAAR1 antagonists, primary screen, Fluo-8 calcium fluorescence, CHO RD-HGA16 cells | antagonist | inhibition, % at 3 µM | actives 1.5% (n = 360,000);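 active = inhibition above a per-plate cutoff, the mean inhibition of test compounds on that plate plus 3 SD, cut at about 49% in these data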
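Test system – hTAAR1-expressing CHO RD-HGA16 cells, Gα16-coupled · Reagent – β-PEA at EC80 concentration, post-compound challenge · Compound dosing – 3 µM, single point · Timing – 140 s kinetic read after compound, 140 s after agonist · Detection – Fluo-8 intracellular calcium dye fluorescence, real-time kinetic reads · Control set – DMSO and EC80 PEA controls · Repeats – n of 1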
OXTR ag: human OXTR agonists, primary screen, fluorescence, CHO-OTR cells, Fluo-8 calcium; Fluo-8 calcium fluorescence; normalized: DMSO 0%, oxytocin 100%; actives 0.32% (n = 320,000); Oxytocin receptor (Homo sapiens), P30559; activation, % at 3 µM; AID 2435, 2010;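 active = activation above the mean of all tested compounds plus 3 SD, cutoff set per screening run, cut at about 20% in these data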;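 also: peak over basal fluorescence ratio from a 100 s FLIPR kinetic read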
Target sequence (P30559 whole entry, looked up): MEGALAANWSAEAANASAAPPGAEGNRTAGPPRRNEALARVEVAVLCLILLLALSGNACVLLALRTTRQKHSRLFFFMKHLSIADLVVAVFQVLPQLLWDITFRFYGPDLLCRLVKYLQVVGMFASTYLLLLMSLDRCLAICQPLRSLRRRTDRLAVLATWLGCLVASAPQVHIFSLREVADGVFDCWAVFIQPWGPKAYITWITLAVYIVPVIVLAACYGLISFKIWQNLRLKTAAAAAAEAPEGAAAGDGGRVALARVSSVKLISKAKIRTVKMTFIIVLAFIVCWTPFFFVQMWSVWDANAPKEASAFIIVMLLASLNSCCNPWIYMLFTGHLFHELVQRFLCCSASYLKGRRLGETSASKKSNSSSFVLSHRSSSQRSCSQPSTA
TAAR1 ag: human TAAR1 agonists, primary screen, Fluo-8 calcium fluorescence, CHO RD-HGA16 cells; Trace amine-associated receptor 1 (Homo sapiens), Q96RJ0; vehicle wells 0%, saturating PEA agonist 100%; activation, % at 3 µM; actives 0.99% (n = 360,000);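 active = activation above the mean activation of all test compounds in the run plus 3 SD, cut at about 38% in these data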
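test system = CHO RD-HGA16 cells carrying human TAAR1 plus Gα16 | schedule = 17-24 h seeding, 75 min 37 °C dye, 30 min RT | compound dosing = 3 µM single concentration | control set = DMSO and PEA EC100 | replicates = n 1 | signal = Fluo-8 fluorescence, 5 s baseline then 140 s kinetic read | measure = percent activation vs PEA EC100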
OXTR potentiator: human OXTR potentiators, primary screen, fluorescence, CHO-OTR cells, Fluo-8 calcium. Oxytocin receptor (Homo sapiens), P30559. Fluo-8 calcium fluorescence, potentiator mode; 0% = oxytocin EC15, 100% = EC100. activation, % at 3 µM. actives 0.061% (n = 320,000). AID 2445, 2010;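 active = activation above that plate's cutoff, the mean activation of tested compounds plus 3 SD, cut at about 6.6% in these data, passing the limit was not always enough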
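Material: CHO-OTR cells, human receptor; compound dosing: single dose, 3.0 µM nominal final compound concentration; schedule: 6 min compound pre-incubation at room temperature, 100 s kinetic read; measured by: kinetic Fluo-8 calcium fluorescence; read-out basis: % activation vs EC15 and EC100 oxytocin; controls: EC15 oxytocin alone as 0%, 75 nM oxytocin as 100%; replicates: singlicate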
V1aR counter: agonists of human V1a receptor, primary screen, counter-screen for OXTR agonist project, fluorescence, CHO-V1R cells; Fluo-8 calcium fluorescence, agonist mode; 0% DMSO, 100% 3 nM vasopressin; activation, % at 3 µM; actives 0.25% (n = 320,000);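 active = activation above the mean activation of all tested compounds plus 3 SD, per screening run, cut at about 20% in these data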;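 also: signal is peak over basal fluorescence ratio across a 100 second FLIPR read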
TAAR1 nonsel count: nonselective antagonists in TAAR1 counter-screen cells, counter-screen for hTAAR1 antagonist project, cell-based, fluorescence, calcium; shares compounds with TAAR1 antag; counterscreen cell line, antagonist mode; inhibition, % at 3 µM; actives 77% (n = 2,400); AID 651780, 2012; in the data active = inhibition above about 22%;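 also: CHO-Ga16 host cells stimulated with ATP at an EC80 level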
TAAR1 ant conf: human TAAR1 antagonists, retest of hits, confirmation, cell-based, fluorescence. shares compounds with TAAR1 antag. TAAR1-expressing cells, fluorescence antagonist read-out. inhibition, % at 3 µM. actives 40% (n = 2,400); in the data active = inhibition above about 49%;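 also: CHO-Ga16 host cells challenged with agonist PEA near its EC80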
Ga16 nonsel ag: calcium activation in Ga16-expressing cells, counter-screen for TAAR1 antagonist project, cell-based, fluorescence; shares compounds with TAAR1 antag; activation, % at 3 µM; agonist counterscreen; AID 651953, 2012; actives 18% (n = 2,400); in the data active = activation above about 12%
TAAR1 ag count: TAAR1 activation by candidate antagonists – cell-based, fluorescence, counter-screen for TAAR1 antagonist project | shares compounds with TAAR1 antag | hTAAR1 cell line, agonist mode | activation, % at 3 µM | actives 2% (n = 2,400) | AID 651955, 2012; in the data active = activation above about 37%;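 also: CHO cells stably expressing TAAR1 with calcium dye readout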
Of the large screens only hits and unclear results are named; the others gave an inactive call (follow-up assays come after a bar, where shown).

COc1ccc(CNC(=O)[C@@H]2CC=C[C@@H]3CCN(Cc4ccc(Cl)c(Cl)c4)C(=O)[C@@H]32)cc1	none
Cc1ccc(O)c(NC(=O)c2ccc3c(c2)C(=O)N(Cc2cccnc2)C3=O)c1	TAAR1 antag 77 | TAAR1 nonsel count 34 | TAAR1 ant conf 59 | Ga16 nonsel ag 13 | TAAR1 ag count inactive
S=C(NC1CCCCC1)N(CCc1nc2ccccc2[nH]1)C1CCCC1	TAAR1 antag 54 | TAAR1 nonsel count 28 | TAAR1 ant conf inactive | Ga16 nonsel ag inactive | TAAR1 ag count inactive
CCN1C(=O)C2(C(C#N)=C(N)Oc3n[nH]c(-c4ccc(Cl)cc4)c32)c2ccccc21 (stereo unspecified)	none
CCSc1nsc(NC(=O)Nc2ccccc2F)n1	none
COC(=O)C1(C)CCCC2(C)C3CCC(C(C)C)C(CO)C3C(CO)CC12 (stereo unspecified)	TAAR1 antag 82.0 (no result: OXTR ag, OXTR potentiator, V1aR counter) | TAAR1 nonsel count 32.2 | TAAR1 ant conf 55.0 | Ga16 nonsel ag 13.9 | TAAR1 ag count inactive
CC(=O)C1=C(S(=O)(=O)c2ccc(C)cc2)CS(=O)(=O)C1	none (no result: OXTR ag, OXTR potentiator, V1aR counter)
O=C(OCC(=O)N1CCNC1=O)c1ccccc1Cl	none (no result: OXTR ag, OXTR potentiator, V1aR counter)
CC1CCN(c2ccc(C(=O)Nc3ccc4c(c3)OCO4)cc2[N+](=O)[O-])CC1	TAAR1 antag 51.4 | TAAR1 nonsel count 28.6 | TAAR1 ant conf 51.3 | Ga16 nonsel ag inactive | TAAR1 ag count inactive
COc1ccccc1CN(Cc1nc2ccccc2c(=O)[nH]1)S(=O)(=O)c1ccc2ccccc2c1	TAAR1 antag 70 | TAAR1 nonsel count 25 | TAAR1 ant conf 56 | Ga16 nonsel ag inactive | TAAR1 ag count inactive
CCN1C(=O)C(CC(=O)Nc2ccc(OC)cc2)N(CCc2ccccc2F)C1=S (stereo unspecified)	TAAR1 antag 74.5 | TAAR1 nonsel count 30.8 | TAAR1 ant conf inactive | Ga16 nonsel ag inactive | TAAR1 ag count inactive
C[C@]12C(=O)N(c3ccc(Cl)cc3)C(=O)N1[C@H]1c3ccccc3OC[C@@H]1[C@H]2c1ccccc1	none (no result: TAAR1 antag, TAAR1 ag)
CN(C)c1ccc(Nc2nc(N)c([N+](=O)[O-])c(N3CCOCC3)n2)cc1	TAAR1 antag 54 | TAAR1 nonsel count 22 | TAAR1 ant conf inactive | Ga16 nonsel ag inactive | TAAR1 ag count inactive
Cc1cc(C)c(S(=O)(=O)N2CCCOC2CNC(=O)C(=O)NCCc2c[nH]c3ccccc23)c(C)c1 (stereo unspecified)	TAAR1 antag 75.5 | TAAR1 nonsel count 52.2 | TAAR1 ant conf 67.8 | Ga16 nonsel ag 18.4 | TAAR1 ag count inactive
NC(=O)c1nsc(C(=O)N(Cc2ccco2)C(C(=O)NC2CCCC2)c2ccc(O)cc2)c1N (stereo unspecified)	TAAR1 antag 53.1 (no result: OXTR ag, OXTR potentiator, V1aR counter) | TAAR1 nonsel count 21.9 | TAAR1 ant conf inactive | Ga16 nonsel ag inactive | TAAR1 ag count inactive
CCOC(=O)C1=CN(Cc2cccc(-c3ccc(Cl)nc3)c2)S(=O)(=O)N(C)C1C (stereo unspecified)	TAAR1 antag 63 (no result: OXTR ag, OXTR potentiator, V1aR counter) | TAAR1 nonsel count inactive | TAAR1 ant conf inactive | Ga16 nonsel ag inactive | TAAR1 ag count inactive

Screens: PubChem, The Scripps Research Institute Molecular Screening Center
